Measured values as given in ChEMBL document CHEMBL3576825, “Antineoplastic agents. 600. From the South Pacific Ocean to the silstatins” (J Nat Prod, 2015).

Columns and labels:
MCF7 = assay: Cytotoxicity against human MCF7 cells after 48 hrs by sulforhodamine B assay; type: functional; conditions: MCF7, 48 h
Outline: (§1)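 NCI standard SRB protocol. Cells were seeded in 5% FBS/RPMI-1640 and incubated 24 h, then given serial dilutions of compound for 48 h. Plates were fixed with trichloroacetic acid, stained with sulforhodamine B and read by microplate reader. GI50, the concentration giving a 50% reduction in net protein increase, was calculated from optical density data.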

[1] = Cytotoxicity against human BxPC3 cells after 48 hrs by sulforhodamine B assay; type: functional; conditions: BXPC-3, 48 h; outline: as §1
NCI-H460 = assay: Cytotoxicity against human NCI-H460 cells after 48 hrs by sulforhodamine B assay; type: functional; conditions: NCI-H460, 48 h; outline: as §1
SF-268 = assay: Cytotoxicity against human SF268 cells after 48 hrs by sulforhodamine B assay; type: functional; conditions: SF-268, 48 h; outline: as §1
DU-145 = assay: Cytotoxicity against human DU145 cells after 48 hrs by sulforhodamine B assay; type: functional; conditions: DU-145, 48 h; outline: as §1
[2] = Cytotoxicity against human KM20L2 cells after 48 hrs by sulforhodamine B assay; type: functional; conditions: KM-20L2, 48 h; outline: as §1
[3] = Cytotoxicity against human CRL2221 cells after 48 hrs by sulforhodamine B assay; type: cell-based
[4] = Cytotoxicity against human MCF10A cells after 48 hrs by sulforhodamine B assay; type: cell-based, MCF-10A

Structure (SMILES)	GI50 (MCF7)	GI50 [1]	GI50 (NCI-H460)	GI50 (SF-268)	GI50 (DU-145)	GI50 [2]	GI50 at 48 h [3]	GI50 at 48 h [4]
CC(C)[C@@H]1NC(=O)[C@H](C)OC(=O)[C@@H](C(C)C)NC(=O)[C@@H](CC2CCCCC2)OC(=O)[C@H](C(C)C)NC(=O)[C@H](C)OC(=O)[C@@H](C(C)C)NC(=O)[C@@H](CC2CCCCC2)OC(=O)[C@H](Cc2ccc(O)cc2)NC(=O)[C@H](C)OC(=O)[C@@H](C(C)C)NC(=O)[C@@H](CC2CCCCC2)OC1=O	89.7 nM	396 nM	239 nM	37.4 nM	164 nM	67.3 nM	–	–
CC[C@H](C)[C@H]1OC(=O)[C@H](C(C)C)NC(=O)[C@H](C)OC(=O)[C@@H](C(C)C)NC(=O)[C@@H]([C@@H](C)CC)OC(=O)[C@H](C(C)C)NC(=O)[C@H](C)OC(=O)[C@@H](C(C)C)NC(=O)[C@@H](CC(C)C)OC(=O)[C@H](C(C)C)NC(=O)[C@H](C)OC(=O)[C@@H](C(C)C)NC1=O	0.27 nM	0.29 nM	0.39 nM	1.6 nM	0.75 nM	0.23 nM	–	–
CC(C)[C@@H]1NC(=O)[C@H](C)OC(=O)[C@@H](C(C)C)NC(=O)[C@@H](CC2CCCCC2)OC(=O)[C@H]([C@@H](C)OC(C)(C)C)NC(=O)[C@H](C)OC(=O)[C@@H](C(C)C)NC(=O)[C@@H](CC2CCCCC2)OC(=O)[C@H](C(C)C)NC(=O)[C@H](C)OC(=O)[C@@H](C(C)C)NC(=O)[C@@H](CC2CCCCC2)OC1=O	56.3 nM	135 nM	240 nM	56.3 nM	90 nM	60 nM	–	–
CC(C)C[C@H]1OC(=O)[C@H](C(C)C)NC(=O)[C@H](C)OC(=O)[C@@H](C(C)C)NC(=O)[C@@H](CC2CCCCC2)OC(=O)[C@H]([C@@H](C)O)NC(=O)[C@H](C)OC(=O)[C@@H](C(C)C)NC(=O)[C@@H](CC(C)C)OC(=O)[C@H](C(C)C)NC(=O)[C@H](C)OC(=O)[C@@H](C(C)C)NC1=O	1.5 nM	3.2 nM	3.3 nM	2.6 nM	2.5 nM	1.7 nM	3.35 nM	3.35 nM
CC(C)C[C@H]1OC(=O)[C@H](Cc2ccc(O)cc2)NC(=O)[C@H](C)OC(=O)[C@@H](C(C)C)NC(=O)[C@@H](CC(C)C)OC(=O)[C@H](C(C)C)NC(=O)[C@H](C)OC(=O)[C@@H](C(C)C)NC(=O)[C@@H](CC(C)C)OC(=O)[C@H](C(C)C)NC(=O)[C@H](C)OC(=O)[C@@H](C(C)C)NC1=O	1.3 nM	4.1 nM	3 nM	3.3 nM	4.2 nM	0.9 nM	–	–
CC(C)C[C@H]1OC(=O)[C@H](C(C)C)NC(=O)[C@H](C)OC(=O)[C@@H](C(C)C)NC(=O)[C@@H](CC2CCCCC2)OC(=O)[C@H]([C@@H](C)OC(C)(C)C)NC(=O)[C@H](C)OC(=O)[C@@H](C(C)C)NC(=O)[C@@H](CC(C)C)OC(=O)[C@H](C(C)C)NC(=O)[C@H](C)OC(=O)[C@@H](C(C)C)NC1=O	0.79 nM	18 nM	7.2 nM	3.2 nM	5.6 nM	1.9 nM	–	–
CC(C)[C@@H]1NC(=O)[C@H](C)OC(=O)[C@@H](C(C)C)NC(=O)[C@@H](CC2CCCCC2)OC(=O)[C@H](C(C)C)NC(=O)[C@H](C)OC(=O)[C@@H](C(C)C)NC(=O)[C@@H](CC2CCCCC2)OC(=O)[C@H](C(C)C)NC(=O)[C@H](C)OC(=O)[C@@H](C(C)C)NC(=O)[C@@H](CC2CCCCC2)OC1=O	141 nM	392 nM	314 nM	63.6 nM	173 nM	141 nM	–	–
CC[C@H](C)[C@H]1OC(=O)[C@H](C(C)C)NC(=O)[C@H](C)OC(=O)[C@@H](C(C)C)NC(=O)[C@@H]([C@@H](C)CC)OC(=O)[C@H](C(C)C)NC(=O)[C@H](C)OC(=O)[C@@H](C(C)C)NC(=O)[C@@H]([C@@H](C)CC)OC(=O)[C@H](C(C)C)NC(=O)[C@H](C)OC(=O)[C@@H](C(C)C)NC1=O [BACILLISTATIN 1]	0.53 nM	0.82 nM	1.2 nM	0.39 nM	1.3 nM	0.75 nM	–	–
CC(C)[C@@H]1NC(=O)[C@H](C)OC(=O)[C@@H](C(C)C)NC(=O)[C@@H](CC2CCCCC2)OC(=O)[C@H]([C@@H](C)O)NC(=O)[C@H](C)OC(=O)[C@@H](C(C)C)NC(=O)[C@@H](CC2CCCCC2)OC(=O)[C@H](C(C)C)NC(=O)[C@H](C)OC(=O)[C@@H](C(C)C)NC(=O)[C@@H](CC2CCCCC2)OC1=O	2.4 nM	24 nM	16 nM	3.4 nM	3.9 nM	3.4 nM	–	–
CC(C)C[C@H]1OC(=O)[C@H](C(C)C)NC(=O)[C@H](C)OC(=O)[C@@H](C(C)C)NC(=O)[C@@H](CC(C)C)OC(=O)[C@H](C(C)C)NC(=O)[C@H](C)OC(=O)[C@@H](C(C)C)NC(=O)[C@@H](CC(C)C)OC(=O)[C@H](C(C)C)NC(=O)[C@H](C)OC(=O)[C@@H](C(C)C)NC1=O	0.095 nM	0.69 nM	0.61 nM	0.18 nM	0.36 nM	0.14 nM	–	–
CC(C)C[C@H]1OC(=O)[C@H](C(C)C)NC(=O)[C@H](C)OC(=O)[C@@H](C(C)C)NC(=O)[C@@H](CC(C)C)OC(=O)[C@H]([C@@H](C)O)NC(=O)[C@H](C)OC(=O)[C@@H](C(C)C)NC(=O)[C@@H](CC(C)C)OC(=O)[C@H](C(C)C)NC(=O)[C@H](C)OC(=O)[C@@H](C(C)C)NC1=O	1.9 nM	3.5 nM	2.8 nM	2.7 nM	5.2 nM	2.9 nM	–	–
CC(C)C[C@H]1OC(=O)[C@H](C(C)C)NC(=O)[C@H](C)OC(=O)[C@@H](C(C)C)NC(=O)[C@@H](CC2CCCCC2)OC(=O)[C@H]([C@@H](C)OC(=O)CCCN(C)C(=O)OCc2ccc(O[C@@H]3O[C@H](C(=O)O)[C@@H](O)[C@H](O)[C@H]3O)c([N+](=O)[O-])c2)NC(=O)[C@H](C)OC(=O)[C@@H](C(C)C)NC(=O)[C@@H](CC(C)C)OC(=O)[C@H](C(C)C)NC(=O)[C@H](C)OC(=O)[C@@H](C(C)C)NC1=O	18.6 nM	120 nM	42 nM	30 nM	78.1 nM	24 nM	30 nM	150 nM
CC(C)C[C@H]1OC(=O)[C@H](Cc2ccc(OC(C)(C)C)cc2)NC(=O)[C@H](C)OC(=O)[C@@H](C(C)C)NC(=O)[C@@H](CC(C)C)OC(=O)[C@H](C(C)C)NC(=O)[C@H](C)OC(=O)[C@@H](C(C)C)NC(=O)[C@@H](CC(C)C)OC(=O)[C@H](C(C)C)NC(=O)[C@H](C)OC(=O)[C@@H](C(C)C)NC1=O	3.3 nM	24 nM	23 nM	2 nM	8.6 nM	3.8 nM	–	–
CC(C)[C@@H]1NC(=O)[C@H](C)OC(=O)[C@@H](C(C)C)NC(=O)[C@@H](CC2CCCCC2)OC(=O)[C@H](C(C)C)NC(=O)[C@H](C)OC(=O)[C@@H](C(C)C)NC(=O)[C@@H](CC2CCCCC2)OC(=O)[C@H](Cc2ccc(OC(C)(C)C)cc2)NC(=O)[C@H](C)OC(=O)[C@@H](C(C)C)NC(=O)[C@@H](CC2CCCCC2)OC1=O	> 717 nM	> 717 nM	> 717 nM	> 717 nM	> 717 nM	> 717 nM	–	–
CC(C)C[C@H]1OC(=O)[C@H](C(C)C)NC(=O)[C@H](C)OC(=O)[C@@H](C(C)C)NC(=O)[C@@H](CC(C)C)OC(=O)[C@H](C(C)C)NC(=O)[C@H](C)OC(=O)[C@@H](C(C)C)NC(=O)[C@@H](CC2CCCCC2)OC(=O)[C@H](Cc2ccc(O)cc2)NC(=O)[C@H](C)OC(=O)[C@@H](C(C)C)NC1=O	0.88 nM	4.8 nM	3.2 nM	2.4 nM	4.3 nM	1.7 nM	–	–
CC(C)C[C@H]1OC(=O)[C@H](C(C)C)NC(=O)[C@H](C)OC(=O)[C@@H](C(C)C)NC(=O)[C@@H](CC(C)C)OC(=O)[C@H](C(C)C)NC(=O)[C@H](C)OC(=O)[C@@H](C(C)C)NC(=O)[C@@H](CC2CCCCC2)OC(=O)[C@H](Cc2ccc(OC(C)(C)C)cc2)NC(=O)[C@H](C)OC(=O)[C@@H](C(C)C)NC1=O	24 nM	68 nM	91 nM	46 nM	30 nM	40 nM	–	–
